Measurements: PMC8717676 (The Journal of nutritional biochemistry, 2011)
Where “and” joins values, the source holds several entries; their conditions need not be identical. Identical values can stand only once. Like-named read-outs stand apart in the source and are kept apart here.

Columns and labels:
[1] = target: membrane-bound F1Fo-ATPase (Escherichia coli, UniProt P0ABA6+P0ABB0+P0ABB4); test: ATP hydrolysis by membrane vesicles; assay type: biochemical, E. coli; conditions: for IC50: two replicates of 5-6 concentrations
F1-ATPase = F1-ATPase (Escherichia coli, UniProt P0ABA6+P0ABB0+P0ABB4); test: ATP hydrolysis by purified F1-ATPase, colorimetric phosphate release; assay type: biochemical, E. coli; conditions: for IC50: read-out: F1-ATPase Activity IC50
Chain of F1-ATPase (P0A6E6 2-139): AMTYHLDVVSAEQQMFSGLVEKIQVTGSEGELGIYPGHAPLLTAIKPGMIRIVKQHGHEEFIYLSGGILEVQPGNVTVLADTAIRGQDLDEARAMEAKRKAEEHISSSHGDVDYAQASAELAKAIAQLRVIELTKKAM
Chain of F1-ATPase (P0ABB4 2-460): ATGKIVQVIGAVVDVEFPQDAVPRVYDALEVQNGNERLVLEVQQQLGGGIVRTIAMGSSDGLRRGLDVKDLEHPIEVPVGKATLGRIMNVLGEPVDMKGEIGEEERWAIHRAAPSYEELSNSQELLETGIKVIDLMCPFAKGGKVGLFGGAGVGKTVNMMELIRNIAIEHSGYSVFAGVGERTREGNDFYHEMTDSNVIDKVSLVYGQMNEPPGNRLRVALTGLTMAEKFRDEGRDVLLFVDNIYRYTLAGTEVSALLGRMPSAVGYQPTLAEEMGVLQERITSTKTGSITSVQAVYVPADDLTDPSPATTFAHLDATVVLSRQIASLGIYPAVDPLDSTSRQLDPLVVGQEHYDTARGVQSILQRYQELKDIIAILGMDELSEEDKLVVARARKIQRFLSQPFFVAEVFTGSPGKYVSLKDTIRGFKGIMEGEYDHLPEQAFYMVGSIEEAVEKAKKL
Chain of F1-ATPase (P0ABB0 whole entry): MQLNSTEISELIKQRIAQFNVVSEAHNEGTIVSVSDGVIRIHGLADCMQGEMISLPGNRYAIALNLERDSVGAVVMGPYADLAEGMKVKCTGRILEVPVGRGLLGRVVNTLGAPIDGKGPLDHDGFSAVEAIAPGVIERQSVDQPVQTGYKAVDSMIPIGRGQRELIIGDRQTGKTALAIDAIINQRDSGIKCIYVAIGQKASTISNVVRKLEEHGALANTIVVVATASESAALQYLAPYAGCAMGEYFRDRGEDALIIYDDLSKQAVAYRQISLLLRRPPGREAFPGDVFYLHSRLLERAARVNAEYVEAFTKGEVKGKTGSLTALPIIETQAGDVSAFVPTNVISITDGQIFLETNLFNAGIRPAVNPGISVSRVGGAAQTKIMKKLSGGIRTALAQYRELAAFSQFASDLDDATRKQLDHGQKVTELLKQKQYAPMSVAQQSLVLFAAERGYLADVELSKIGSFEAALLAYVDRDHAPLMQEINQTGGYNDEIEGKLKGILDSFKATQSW
Chain of F1-ATPase (P0ABA4 whole entry, further chain): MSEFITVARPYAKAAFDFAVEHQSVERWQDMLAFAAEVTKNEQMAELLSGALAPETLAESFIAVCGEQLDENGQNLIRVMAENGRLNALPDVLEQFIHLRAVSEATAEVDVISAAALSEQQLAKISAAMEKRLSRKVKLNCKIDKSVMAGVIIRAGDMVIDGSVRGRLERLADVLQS
Chain of F1-ATPase (P0ABA6 whole entry): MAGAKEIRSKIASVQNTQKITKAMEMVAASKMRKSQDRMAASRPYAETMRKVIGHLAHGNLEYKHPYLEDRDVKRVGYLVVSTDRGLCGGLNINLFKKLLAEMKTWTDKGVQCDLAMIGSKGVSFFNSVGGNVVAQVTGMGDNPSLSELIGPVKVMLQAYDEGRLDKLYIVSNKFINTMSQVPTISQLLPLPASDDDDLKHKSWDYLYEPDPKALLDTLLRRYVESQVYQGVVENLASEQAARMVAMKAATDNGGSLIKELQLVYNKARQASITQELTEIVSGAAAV

NDH-1 (Complex I) = NDH-1 (Complex I) (Escherichia coli, UniProt P31979); test: NDH-1 NADH oxidase activity in membrane vesicles; assay type: biochemical, E. coli; conditions: for NDH-1 Deamino-NADH oxidase Maximum inhibition: strain 1100 membranes
[2] = target: NDH-2 (alternative NADH dehydrogenase) (Escherichia coli, UniProt P00393); test: NDH-2 NADH oxidase activity in membrane vesicles of strain BA14; assay type: biochemical, E. coli
Chain of NDH-2 (alternative NADH dehydrogenase) (P00393 whole entry): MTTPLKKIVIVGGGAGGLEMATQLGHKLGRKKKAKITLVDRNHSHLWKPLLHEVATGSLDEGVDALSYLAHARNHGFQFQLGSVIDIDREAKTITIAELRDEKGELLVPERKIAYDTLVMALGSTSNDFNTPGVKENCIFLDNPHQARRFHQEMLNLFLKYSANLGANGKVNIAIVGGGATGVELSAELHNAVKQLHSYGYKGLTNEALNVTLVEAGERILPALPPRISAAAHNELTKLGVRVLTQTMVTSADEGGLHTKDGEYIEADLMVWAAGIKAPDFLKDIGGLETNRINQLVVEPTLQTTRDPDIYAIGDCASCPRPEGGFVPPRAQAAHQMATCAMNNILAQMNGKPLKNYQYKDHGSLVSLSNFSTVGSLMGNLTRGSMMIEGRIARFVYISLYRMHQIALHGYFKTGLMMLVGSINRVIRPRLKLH

[3] = tested on: ATP synthase from E. coli; conditions: cited from earlier work
[4] = tested on: superoxide production by NDH-1 and NDH-2; assay type: biochemical, E. coli
In short: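 E. coli membrane vesicles, prepared at pH 6.0, from strain MWC215 (no NDH-2) or BA14 (nuo deletion, no NDH-1); 200 μg in 0.2 ml of 50 mM MOPS pH 7.3 with 10 mM MgCl2. Preincubated 5 min with increasing test compound, then 5 μM MitoSOX plus 1.25 mM NADH added. Dark, 15 min, 30 °C; fluorescence 510/580 nm. Background controls: no NADH; SOD (150 units).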

[5] = tested on: rat liver mitochondrial ATP synthase; conditions: read-out: IC50, rat liver mitochondrial ATP synthase; cited from earlier work
[6] = membrane vesicles from wild type strain 1100
[7] = read-out: Membrane-bound ATPase Activity IC50, membrane vesicles from wild type strain 1100
[8] = read-out: NDH-2 NADH oxidase IC50, strain BA14 membranes, 250 μM NADH

## O=c1c(O)cc([C@H]2Oc3cc(O)cc(O)c3C[C@H]2O)cc2c([C@H]3Oc4cc(O)cc(O)c4C[C@H]3O)cc(O)c(O)c12 [TF1, theaflavin]
[1]; Membrane-bound ATPase Activity IC50, membrane vesicles from wild type strain 1100
  IC50: ~60 µM and 60 µM
[1]; [6]
  Membrane-bound ATPase Activity Maximum inhibition: 85%
F1-ATPase
  F1-ATPase Activity Maximum inhibition: 85%
  IC50: 4 µM
NDH-1 (Complex I)
  IC50: 45 µM
  NDH-1 Deamino-NADH oxidase Maximum inhibition: 95%
[2]
  IC50: 3 µM
[2]; strain BA14 membranes
  NDH-2 NADH oxidase Maximum inhibition: 75%

## COc1cc(C2Oc3cc([C@H]4Oc5cc(O)cc(O)c5C(=O)[C@@H]4O)ccc3OC2CO)ccc1O (stereo partly shown) [silibinin]
[3]
  extent of inhibition of E. coli ATP synthase: complete inhibition

## theaflavin-3,3′-digallate [TF3]
[4]; NADH oxidation by each dehydrogenase
  concentration at which superoxide production was completely eliminated: about 15 μM
[4]; added at levels in the range of the IC50 value
  effect on superoxide production: superoxide did not increase, but rather decreased

## CC(N)C12CC3CC(CC(C3)C1)C2 (stereo not shown) [rimantadin]
[3]
  extent of inhibition of E. coli ATP synthase: complete inhibition

## (−) epigallocatechin gallate [EGCG, reference compound]
[1]; [6]
  Membrane-bound ATPase Activity Maximum inhibition: 95%
[1]; [7]
  IC50: ~30 µM and 30 µM
F1-ATPase
  F1-ATPase Activity Maximum inhibition: 90%
  IC50: 4.5 µM
NDH-1 (Complex I)
  NDH-1 Deamino-NADH oxidase Maximum inhibition: 90%
[2]; [8]
  IC50: 20 µM
[2]; strain BA14 membranes
  NDH-2 NADH oxidase Maximum inhibition: 65%
[5]
  IC50: 17 µM

## O=C(O[C@@H]1Cc2c(O)cc(O)cc2O[C@@H]1c1cc(=O)c(O)c2c(O)c(O)cc([C@H]3Oc4cc(O)cc(O)c4C[C@H]3O)c2c1)c1cc(O)c(O)c(O)c1 [TF2A, theaflavin-3-gallate]
[1]; [6]
  Membrane-bound ATPase Activity Maximum inhibition: 95%
[1]; [7]
  IC50: 20 µM
F1-ATPase
  F1-ATPase Activity Maximum inhibition: 90%
  IC50: 3 µM
NDH-1 (Complex I)
  NDH-1 Deamino-NADH oxidase Maximum inhibition: 95%
[2]; [8]
  IC50: 3.5 µM
[2]; strain BA14 membranes
  NDH-2 NADH oxidase Maximum inhibition: 95%

## O=c1cc(-c2ccccc2)oc2cc(O)c(O)c(O)c12 [baicalein]
[3]
  extent of inhibition of E. coli ATP synthase: complete inhibition

## NC12CC3CC(CC(C3)C1)C2 [amantidin]
[3]
  extent of inhibition of E. coli ATP synthase: complete inhibition

## Oc1cc(O)cc(/C=C/c2ccc(O)c(O)c2)c1 [piceatannol]
[3]
  extent of inhibition of E. coli ATP synthase: complete inhibition

## O=c1c(O)c(-c2ccc(O)cc2O)oc2cc(O)cc(O)c12 [morin]
[3]
  extent of inhibition of E. coli ATP synthase: complete inhibition

## Oc1cc(O)c2c(c1)O[C@H](c1ccc(O)c(O)c1)[C@H](O)C2 [epicatechin, (−) epicatechin]
[3]
  extent of inhibition of E. coli ATP synthase: complete inhibition
[3]; read-out: IC50, E. coli ATP synthase
  IC50: 4000 µM

## O=C(O[C@@H]1Cc2c(O)cc(O)cc2O[C@@H]1c1cc(O)c(O)c2c(=O)c(O)cc([C@H]3Oc4cc(O)cc(O)c4C[C@H]3O)cc12)c1cc(O)c(O)c(O)c1 [TF2B, theaflavin-3′-gallate]
[1]; [6]
  Membrane-bound ATPase Activity Maximum inhibition: 95%
[1]; [7]
  IC50: 15 µM
F1-ATPase
  F1-ATPase Activity Maximum inhibition: 95%
  IC50: 1.5 µM
NDH-1 (Complex I)
  NDH-1 Deamino-NADH oxidase Maximum inhibition: 95%
[2]; [8]
  IC50: 2.5 µM
[2]; strain BA14 membranes
  NDH-2 NADH oxidase Maximum inhibition: 90%
